# PubChem BioAssay AID775 (SRMLSC, 2007)
# Hit rate of the full screen: of about 130,000 compounds, about 900 (0.69%) were called active. This is one part of a sample in which actives are shown more often than they occur.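 The calls were made as follows: active = inhibition above a set limit, placed 3 SD over the median of all compounds (cut at about 26% in these data); inactive = the rest.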
# Assay: rescue of nicotinamide-shortened yeast lifespan – S. cerevisiae, OD615, primary screen (AID 775);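 also: 0% = nicotinamide-treated wells and 100% = cells grown without nicotinamide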
# Settings: S. cerevisiae growth with nicotinamide, at 10 µM, active compounds read high, deaD strain in restrictive glucose medium
# How it was run: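 Assay system: engineered S. cerevisiae DeaD replicative-lifespan strain, galactose-grown log-phase cells; medium: restrictive CSMM-D dextrose medium; also added: nicotinamide, 1.5 mM, co-present with compound; schedule: 48 h compound exposure at 30 °C, humidified; detection: absorbance at 615 nm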
row,SMILES,inhibition of the nicotinamide effect
1,O=C(c1cccc(S(=O)(=O)N2CCOCC2)c1)N1CCOCC1,4.86% (inactive)
2,CCOC(=O)N1CCN(C(c2cccnc2)c2ccc3cccnc3c2O)CC1 (configuration not stated),-7.28% (inactive)
3,CC(C)C(=O)N1CCN(CCN=CC2=C(O)CC(c3ccco3)CC2=O)CC1 (configuration not stated),-8.76% (inactive)
4,Cc1c(NS(=O)(=O)c2ccc(NC3CCCC3)c([N+](=O)[O-])c2)c(=O)n(-c2ccccc2)n1C,-2.8% (inactive)
5,O=C(NC(CC(=O)N1CCN(c2ccccc2)CC1)c1ccccc1)c1ccccc1Cl (configuration not stated),35.4% (active)
6,COC(=O)C1=C(NC(=O)C(C)(C)C)CCS1,-1.21% (inactive)
7,O=C(NCCc1ccccc1)C1CCC(Cn2c(=O)c3ccccc3n(Cc3cccnc3)c2=O)CC1 (configuration not stated),0.76% (inactive)
8,Cn1cc([N+](=O)[O-])c(C(=O)Nc2cnn(Cc3ccc(F)cc3)c2)n1,10.4% (inactive)
9,CCN(CC(=O)NCCc1ccccc1)S(=O)(=O)c1ccc(C)cc1,5.67% (inactive)
10,CCOc1ccc(S(=O)(=O)N(CC(=O)O)c2ccccc2)cc1,-6.31% (inactive)
11,COc1ccc(-c2cc(C(F)(F)F)nc(SCC(=O)Nc3ccc4c(c3)OCO4)n2)cc1OC,3.91% (inactive)
12,Cn1cccc1/C=C1\SC(=S)N(NC(=O)c2ccc(Cl)cc2)C1=O,3.79% (inactive)
13,O=C1OC(c2ccc(Cl)cc2)=N/C1=C\c1cccnc1,20.7% (inactive)
14,Cc1cccc(OP(=O)(Nc2c(C)n(C)n(-c3ccccc3)c2=O)Oc2cccc(C)c2)c1,0% (inactive)
15,NC(=O)c1ccccc1N=Cc1ccc2ccccc2c1,8.87% (inactive)
16,O=C(Nc1ccc2ccccc2c1)/C(=C\c1ccc2c(c1)OCO2)NC(=O)c1ccco1,2.64% (inactive)
17,O=C1CC(c2ccccc2)CC(O)=C1C=NCCN1CCOCC1 (configuration not stated),70.8% (active)
18,CC(=C1C(=O)c2ccccc2C1=O)N1CCN(c2ccccn2)CC1,54.4% (active)
19,Cc1cccc(N2Cc3ccccc3C2=NC(=O)c2ccc(Cl)nc2)c1,34.6% (active)
20,Cc1cc(C)c(NC(=O)c2oc3ccccc3c2COc2ccccc2)c(C)c1,0.31% (inactive)
21,N#Cc1ccc(N2Cc3ccccc3/C2=N/C(=O)Nc2ccc(Cl)cc2)cc1,-2.85% (inactive)

row,SMILES,inhibition of the nicotinamide effect
1,C/C(=N/NC(=O)c1ccc(Br)o1)c1ccc(C)o1,-2.27% (inactive)
2,CCOC(=O)C1CCN(C(=O)/C=C/c2cc(OC)c(OC)c(OC)c2)CC1,-0.86% (inactive)
3,O=C1Nc2cc(Cl)c(Cl)cc2N(O)N1c1cc(Cl)cc(Cl)c1,110% (active)
4,O=C(Cc1coc2ccc3ccccc3c12)NCc1cccs1,-1.99% (inactive)
5,CC(C)C(C)(C#N)NC(=O)CSc1nc2scc(-c3ccccc3)c2c(=O)[nH]1 (configuration not stated),7.12% (inactive)
6,O=C(/C=C/c1cccc([N+](=O)[O-])c1)NCCSCc1ccco1,-4.01% (inactive)
7,O=C(/C=C\NCC(=O)c1ccccc1)c1ccccc1,3.73% (inactive)
8,Cc1[nH]c2ccccc2c1/C=N\NC(=O)Cn1nnc(-c2ccccc2)n1,1.83% (inactive)
9,Cc1cc(NS(=O)(=O)c2ccc(NC(=S)NC(=O)c3ccc(F)cc3Cl)cc2)no1,-5.54% (inactive)
10,Cc1ccccc1NC(=O)c1ccccc1,43.2% (active)
11,CCn1c(NC(=O)c2nn(C)cc2Br)nc2ccccc21,-7.14% (inactive)
12,O=S(=O)(NCCSc1ccccn1)c1ccc(Cl)cc1,10.5% (inactive)
13,CCc1ccc2c(c1)C(c1ccc([N+](=O)[O-])cc1)=NNC(c1ccccc1)=N2,-1.67% (inactive)
14,COc1ccc(-c2cc(C(F)(F)F)nc(S(C)(=O)=O)n2)cc1OC,48.9% (active)
15,CCOC(=O)C(C)Sc1nc2ccccc2c(=O)n1CC1CCCCC1 (configuration not stated),8.34% (inactive)
16,O=C(/C=C/NCc1ccc(F)cc1)c1ccccc1,26.6% (active)
17,CC1(c2ccccc2)CC(C)(C)N(C(=O)c2cc([N+](=O)[O-])cc([N+](=O)[O-])c2)c2ccccc21 (configuration not stated),-0.09% (inactive)
18,COc1ccc(-n2c(C)cc(C(=O)COC(=O)c3cc(OC)c(OC)cc3NC(=O)c3cccs3)c2C)cc1,1.08% (inactive)
19,Oc1ccc(Cl)cc1/C=N/c1nc2ccccc2[nH]1,6.53% (inactive)
20,N#C/C(=C\c1ccccc1C(F)(F)F)C(=O)Nc1ccccc1F,6.56% (inactive)
21,COc1ccc(NS(=O)(=O)c2ccc(NC(=S)NC(=O)/C=C/c3ccc(C)cc3)cc2)nn1,-1.4% (inactive)

row,SMILES,inhibition of the nicotinamide effect
1,Cc1c(NC(=S)NCc2ccc(F)cc2)cccc1[N+](=O)[O-],0.2% (inactive)
2,COc1ccc(C2=NOC(COC(=O)c3ccc4ccccc4n3)C2)cc1 (configuration not stated),-3.92% (inactive)
3,O=C(NCC1CCCO1)c1ccc2ccccc2n1 (configuration not stated),-8.01% (inactive)
4,COc1ccc(CNc2ccc3c(c2)CCC3)cc1OC,-10.1% (inactive)
5,C/C(=N/NC(=O)CSc1ccccn1)c1ccc([N+](=O)[O-])cc1,1.62% (inactive)
6,CCCCN(CC)C(=O)c1ccc2c(c1)OCO2,-2.79% (inactive)
7,COc1ccc(C(=O)NNS(=O)(=O)c2ccc(C)cc2)cc1,3.8% (inactive)
8,CCOc1ncccc1C(=O)N(C)CC(=O)Nc1ccc(F)cc1,0.31% (inactive)
9,O=C1Cc2ccccc2Sc2ccc(Cl)cc21,38.7% (active)
10,O=C(CSc1nc2ccccc2o1)N1c2ccccc2Sc2ccc(Cl)cc21,-7.73% (inactive)
11,COC(=O)C1=CN(C)C=C(C(=O)OC)C1c1ccc(Cl)cc1Cl,-5.36% (inactive)
12,Cc1cccc(CC(=O)N2CCN=C2SCc2ccc([N+](=O)[O-])cc2)c1,-1.98% (inactive)
13,O=C(O)c1cccc(N2C(=O)Nc3ccccc3N2O)c1,4.66% (inactive)
14,Cc1ccc2c(CC(=O)NCc3cccs3)coc2c1,-1.73% (inactive)
15,C/C(=N\c1nc2ccccc2n1C)c1cc(Cl)ccc1O,-13.3% (inactive)
16,CN(C)C(CNC(=O)c1ccc(S(=O)(=O)NCc2ccco2)cc1)c1ccccc1 (configuration not stated),3.63% (inactive)
17,COC(=O)c1ccc(/C=N\n2c(C)nnc2C)cc1,27.3% (active)
18,Nc1nc(SCC(=O)NNc2c(Cl)cc(Cl)cc2Cl)n[nH]1,1.57% (inactive)
19,CC1Cc2ccccc2N1C(=O)CSc1nc2ccccc2o1 (configuration not stated),-13.2% (inactive)
20,CC1(C)CC(=O)C=C(NC2CC(C)(C)NC(C)(C)C2)C1,5.33% (inactive)
